Experimental data: ChEMBL document CHEMBL3407348, “Antileishmanial activity of quinazoline derivatives: synthesis, docking screens, molecular dynamic simulations and electrochemical studies” (Eur J Med Chem, 2015)
Values after ≈ are worked out from the molar mass of the structure shown.

What was measured:
Leishmania mexicana [1] = assay: Antiparasitic activity against promastigote form of Leishmania mexicana MHOM/BZ/61/M379 at 100 uM after 24 hrs by haemocytometer; type: functional; conditions: for inhibition at 100 µM: MHOM/BZ/61/M379, 72 h, in the assay text read “72 hrs” for “24 hrs”
Method in brief: (§1)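 Promastigotes were grown in DMEM with L-glutamine and 4,500 mg/L glucose, without bicarbonate, plus 10% fetal calf serum. Serial compound dilutions (1:10 compound:medium) were mixed with an equal volume of 2 × 10⁶ parasites/mL at 26 °C. Parasites were counted by hemacytometer in triplicate. Growth inhibition was expressed as a percentage of the no-drug control, with 100 µM used for the initial screen.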

Pteridine reductase 1 = target: T1, Pteridine reductase 1 (Leishmania major, UniProt Q01782)
T1 sequence (Q01782 whole entry): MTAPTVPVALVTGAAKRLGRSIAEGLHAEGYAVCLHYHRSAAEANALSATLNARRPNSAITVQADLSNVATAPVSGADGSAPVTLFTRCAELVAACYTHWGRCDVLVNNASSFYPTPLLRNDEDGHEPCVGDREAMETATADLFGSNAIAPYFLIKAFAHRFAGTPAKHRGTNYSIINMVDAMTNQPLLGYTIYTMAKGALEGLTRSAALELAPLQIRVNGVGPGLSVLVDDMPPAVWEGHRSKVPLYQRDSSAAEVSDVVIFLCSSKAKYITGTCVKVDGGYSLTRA

[2] = Retention time of the compound; type: physicochemical
Method in brief: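 Reverse-phase HPLC on an RP-amide column (150 × 4.6 mm, 5 µm) with guard column. Mobile phase was 10 mM phosphate buffer pH 3.3 and acetonitrile (60:40 v/v) at 1.00 mL/min and 30 °C, with an 8 min run. UV detection at 240 and 272 nm.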

[3] = target: Bifunctional dihydrofolate reductase-thymidylate synthase (Leishmania major, UniProt P07382); assay: Binding affinity to Leishmania major DHFR
Leishmania mexicana [4] = assay: Antiparasitic activity against promastigote form of Leishmania mexicana MHOM/BZ/61/M379 after 72 hrs by haemocytometer; conditions: MHOM/BZ/61/M379, 72 h
physchem = conditions: phosphate buffered saline, pH 7.4
Leishmania mexicana [5] = assay: Antiparasitic activity against promastigote form of Leishmania mexicana MHOM/BZ/61/M379 after 24 hrs by haemocytometer; type: functional, organism-based; method in brief: as §1
Leishmania mexicana [6] = conditions: MHOM/BZ/61/M379, 100 uM
Leishmania mexicana [7] = conditions: MHOM/BZ/61/M379, 100 uM; remark: listed apart in the source
in vitro = conditions: mouse, L929 cells
Leishmania mexicana [8] = assay: Antiparasitic activity against Leishmania mexicana MHOM/BZ/61/M379 assessed as oxygen consumption at 5.74 mM during 1 hr by fluorescence assay (reference value: 100%); type: functional
Method in brief: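 Promastigotes (5 × 10⁶) were placed in microplate wells containing an oxygen-sensitive fluorophore with the test agent for 1 or 2 h. Oxygen consumption was read as fluorescence on a plate reader and expressed relative to untreated parasites (100%). Sodium cyanide served as the mitochondrial-damage control and dithionite as the oxygen-abolition control. Run in triplicate, with at least four independent experiments.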

Bifunctional dihydrofolate reductase-thymidylate synthase, sequence (P07382 whole entry): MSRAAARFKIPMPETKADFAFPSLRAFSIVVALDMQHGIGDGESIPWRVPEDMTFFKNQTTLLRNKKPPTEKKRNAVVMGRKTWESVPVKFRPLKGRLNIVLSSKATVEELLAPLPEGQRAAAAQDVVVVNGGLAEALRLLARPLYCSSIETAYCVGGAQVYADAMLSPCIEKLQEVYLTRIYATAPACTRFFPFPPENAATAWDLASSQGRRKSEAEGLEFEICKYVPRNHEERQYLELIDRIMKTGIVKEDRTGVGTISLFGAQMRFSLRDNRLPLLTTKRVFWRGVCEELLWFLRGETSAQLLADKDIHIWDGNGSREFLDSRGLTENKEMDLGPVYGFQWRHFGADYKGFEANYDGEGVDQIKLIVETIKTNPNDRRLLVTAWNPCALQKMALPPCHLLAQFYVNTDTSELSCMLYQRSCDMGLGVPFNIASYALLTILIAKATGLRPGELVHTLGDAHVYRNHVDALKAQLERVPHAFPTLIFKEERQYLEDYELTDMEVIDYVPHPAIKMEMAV

| Molecule | inhibition at 100 µM (Leishmania mexicana [1]) | Kd (Pteridine reductase 1) | Retention_time [2] | Kd [3] | IC50 (Leishmania mexicana [4]) | solubility (physchem) | other results |
| --- | --- | --- | --- | --- | --- | --- | --- |
| COc1ccc(CNc2ccc3nc(N)nc(N)c3c2)cc1 | 100% | 2.85 µM | 3.081 min | 1.58 µM | 14.6 µM | 250 µg/mL (≈ 846 µM) |  |
| CCc1nc(N)nc(N)c1-c1ccc(Cl)cc1 [PYRIMETHAMINE] | 50% |  |  |  | 100 µM |  |  |
| Nc1nc(N)c2cc(NCc3ccc([N+](=O)[O-])cc3)ccc2n1 | 20% | 1.43 µM | 3.841 min | 0.241 µM | > 100 µM |  |  |
| Nc1ccc2nc(N)nc(N)c2c1 [QUINAZOLINE-2,4,6-TRIAMINE] | 0% | 58.8 µM |  | 84 µM |  | > 9000 µg/mL |  |
| MEGLUMINE ANTIMONATE [listing 1 of 2 here] |  |  |  |  |  |  | IC50 (Leishmania mexicana [5]): 183 µM |
| MEGLUMINE ANTIMONATE [listing 2 of 2 here] |  |  |  |  |  |  | inhibition (Leishmania mexicana [1]): 100% |
| COc1cc(Cc2cnc(N)nc2N)cc(OC)c1OC [TRIMETHOPRIM] | 30% |  |  |  | > 100 µM |  | survival (Leishmania mexicana [6]): 70%; survival (Leishmania mexicana [7]): 100% |
| Nc1nc(N)c2cc(NCCn3c(C(F)(F)F)nc4cc(Cl)c(Cl)cc43)ccc2n1 | 0% |  | 3.188 min | 0.752 µM |  | 510 µg/mL (≈ 1120 µM) |  |
| Nc1nc(N)c2cc([N+](=O)[O-])ccc2n1 |  | 0.261 µM |  | 15.8 µM |  |  |  |
| CC1CS(=O)(=O)CCN1/N=C/c1ccc([N+](=O)[O-])o1 (stereo unspecified) [NIFURTIMOX] |  |  |  |  |  |  | viability at 48 h, 100 µM (in vitro): 42% |
| Nc1nc(N)c2cc(NCc3ccc(O)cc3)ccc2n1 | 0% | 2.4 µM | 3.081 min | 1.02 µM |  | 380 µg/mL (≈ 1350 µM) |  |
| O=S([O-])S(=O)[O-].[Na+].[Na+] |  |  |  |  |  |  | Activity (Leishmania mexicana [8]): 175.9% |
